The record followed here is ChEMBL document CHEMBL4765333, “Novel NO-releasing scopoletin derivatives induce cell death via mitochondrial apoptosis pathway and cell cycle arrest” (Eur J Med Chem, 2020).

The test system of data set [1] is MCF7. Briefly: Antiproliferative activity against human MCF7 cells assessed as inhibition of cell growth rate at 10 uM measured after 48 hrs by MTT assay. Type of data set: functional. The procedure, abridged:
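MCF-7 cells in DMEM with 10% FBS exposed to a single 10 µM concentration for 48 h. Read-out by MTT (0.5 mg/ml, 4 h, DMSO dissolution, A570). Inhibition rate given versus untreated control as mean ± SD, n = 3.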
A general note: Formazan colour is commonly taken as a measure of viable cells.

Data set [2] can be described thus: Anticancer activity against human MDA-MB-231 cells assessed as inhibition of cell proliferation measured after 48 hrs by MTT assay. Type of data set: functional, cell-based. The settings on record: MDA-MB-23, 48 h. The procedure, abridged:
(§1)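 Cells seeded at ~5,000/well, grown 24 h to partial monolayer, then exposed 48 h at 37°C, 5% CO2 to 0.5, 1, 2, 4, 10 and 20 µM (DMSO ≤0.1%). MTT final 0.5 mg/ml for 4 h, formazan dissolved in DMSO, A570. Survival expressed as % of untreated control; IC50 from dose-response curves; three independent experiments. MDA-MB-231, MCF-7, HepG2 in DMEM; A549 and LO-2 in RPMI-1640; 10% FBS.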

In data set [3] the test system is MCF7. Briefly: Anticancer activity against human MCF7 cells assessed as inhibition of cell proliferation measured after 48 hrs by MTT assay. Type of data set: functional, cell-based. The settings on record: MCF7, 48 h. The procedure, abridged:
as §1

Data set [4] deals with HepG2. Description: Anticancer activity against human HepG2 cells assessed as inhibition of cell proliferation measured after 48 hrs by MTT assay. The following applies: HepG2, 48 h. Type of data set: functional, cell-based. The procedure, abridged: as §1
Data set [5] concerns A549. Description: Anticancer activity against human A549 cells assessed as inhibition of cell proliferation measured after 48 hrs by MTT assay. The following applies: A549, 48 h. Type of data set: functional, cell-based. The procedure, abridged:
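Cells seeded at ~5,000/well, grown 24 h to partial monolayer, then exposed 48 h at 37°C, 5% CO2 to 0.5, 1, 2, 4, 10 and 20 µM (DMSO ≤0.1%). MTT final 0.5 mg/ml for 4 h, formazan dissolved in DMSO, A570. Survival expressed as % of untreated control; IC50 from dose-response curves; three independent experiments.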

Data set [6] concerns L02. Briefly: Cytotoxicity against human L02 cells assessed as reduction in cell viability measured after 48 hrs by MTT assay. Type of data set: cell-based. The settings on record: L02, 48 h. The procedure, abridged:
as §1

Data set [7] is described as follows: Prodrug release in human MDA-MB-231 cells assessed as increase in intracellular NO level at 25 uM measured after 2.5 hrs by total nitric oxide assay. Type of data set: ADME, cell-based. The settings on record: mda-mb-23, 2.5 h. The procedure, abridged:
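MDA-MB-231 (2×10^5 cells/well) cultured 24 h, then treated 2.5 h with compound at 25 µM or DMSO. Cells harvested, lysed in nitric oxide assay buffer 1 h on ice; lysate NO quantified with a total nitric oxide assay kit. Mean ± SD, n = 3.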

Data set [8] is described as follows: Prodrug release in human MDA-MB-231 cells assessed as increase in intracellular NO level at 10 uM measured after 2.5 hrs by DAF-FM DA reagent based scanning electron microscopy. Type of data set: ADME, cell-based. The settings on record: mda-mb-231, 2.5 h, in the assay text read “laser scanning confocal microscopy” for “scanning electron microscopy”. The procedure, abridged:
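After 24 h growth at 5×10^4 cells/well, MDA-MB-231 cells loaded with DAF-FM DA (5 µM) 30 min at 37°C, 5% CO2, PBS-washed, then incubated 2.5 h with compound at 1 or 10 µM (scopoletin at 10 µM). NO fluorescence imaged by laser scanning confocal microscopy.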

A short description of data set [9]: Anticancer activity against human MDA-MB-231 cells assessed as inhibition of cell proliferation measured after 48 hrs in presence of 3-amino-7-hydroxy-6-methoxy-2H-chromen-2-one by MTT assay. The settings on record: MDA-MB-23, 48 h. Type of data set: functional, cell-based. The procedure, abridged:
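MDA-MB-231 cells in DMEM with 10% FBS, ~5,000 cells/well, 24 h attachment, then compound for 48 h at 37°C, 5% CO2. MTT 0.5 mg/ml final for 4 h, DMSO solubilization, absorbance 570 nm; inhibition relative to untreated cells; experiments done three times.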

Broadly, the inhibition is the change of the read-out against control, counted positive when it falls. Broadly, the IC50 is the midpoint of a concentration-inhibition curve. With `COc1cc2cc(N)c(=O)oc2cc1OCCCCOc1no[n+]([O-])c1S(=O)(=O)c1ccccc1`, the inhibition at 10 µM in [1] stood at 89%. In addition, the IC50 in [2] worked out at 1.93 µM; in data set [3], 2.28 µM; in data set [4], 2.64 µM; in [5], 5.03 µM; in [6] it was 8.63 µM. The Drug metabolism entry in [7] is “Metabolite_Detected”.
Regarding `COc1cc2ccc(=O)oc2cc1OCCCCOc1no[n+]([O-])c1S(=O)(=O)c1ccccc1`, the inhibition at 10 µM in [1] is 84.4%. Further, the IC50 was 2.79 µM in data set [2]; 3.04 µM in [3]; 3.25 µM in [4]; 6.14 µM in data set [5]; 9.33 µM in [6]. Moreover, in data set [7], the Drug metabolism result is “Metabolite_Detected”.
On to `COc1cc2cc(NC(C)=O)c(=O)oc2cc1OCCCCCCOc1no[n+]([O-])c1S(=O)(=O)c1ccccc1`, for which, in data set [1], the inhibition at 10 µM is 48.6%. In addition, the half-maximal inhibitory concentration (IC50) in [2] turned out to be 7.89 µM; in data set [3] it was 11.3 µM; in data set [4] it was 6.59 µM; in data set [5], 15 µM; in data set [6], 17.3 µM. Also, the Drug metabolism entry in data set [7] is listed as “Metabolite_Detected”.
For `COc1cc2cc(NC(C)=O)c(=O)oc2cc1OCCCCOc1no[n+]([O-])c1S(=O)(=O)c1ccccc1`, the inhibition at 10 µM in [1] was found to be 80.4%. For the same compound, the 50% inhibitory concentration (IC50) in [2] stood at 3.15 µM; in data set [3] it was 3.44 µM; in data set [4], 3.29 µM; in [5], 7.19 µM; in [6], 9.19 µM. Further, in [7], the Drug metabolism result is “Metabolite_Detected”.
`COc1cc2ccc(=O)oc2cc1OCCOc1no[n+]([O-])c1S(=O)(=O)c1ccccc1`: the inhibition at 10 µM in [1] amounted to 89.2%. Besides, the IC50 is 2.86 µM in data set [2]; 3.54 µM in data set [3]; 3.61 µM in data set [4]; 7.24 µM in data set [5]; 10.9 µM in [6]. Besides, the Drug metabolism entry in [7] was “Metabolite_Detected”.
Turning to `COc1cccc2c1C(=O)c1c(O)c3c(c(O)c1C2=O)C[C@@](O)(C(=O)CO)C[C@@H]3O[C@H]1C[C@H](N)[C@H](O)[C@H](C)O1` [DOXORUBICIN], the IC50 in data set [2] came to 0.55 µM; in [3], 0.6 µM; in data set [4], 0.62 µM; in data set [6] it was 0.59 µM.
For the compound `COc1cc2ccc(=O)oc2cc1OCCCOc1no[n+]([O-])c1S(=O)(=O)c1ccccc1`, the inhibition at 10 µM in data set [1] was 88.6%. For the same compound, the IC50 in [2] is 1.85 µM; in data set [3], 2.27 µM; in data set [4] it was 2.9 µM; in data set [5] it was 5.45 µM; in data set [6], 7.82 µM.
For `COc1cc2cc(NC(C)=O)c(=O)oc2cc1OCCCOc1no[n+]([O-])c1S(=O)(=O)c1ccccc1`, in data set [1], the inhibition at 10 µM amounted to 88.5%. Also, the IC50 is 3.81 µM in data set [2]; 2.4 µM in [3]; 2.82 µM in [4]; 9.81 µM in [5]; 8.36 µM in data set [6]. Also, the Drug metabolism result in [7] was “Metabolite_Detected”.
On to `COc1cc2cc(NC(C)=O)c(=O)oc2cc1OCCOc1no[n+]([O-])c1S(=O)(=O)c1ccccc1`, for which the inhibition at 10 µM in data set [1] worked out at 83.7%. For the same compound, the IC50 in [2] is 4.99 µM; in data set [3] it was 6.89 µM; in data set [4] it was 4.83 µM; in [5] it was 8.79 µM; in data set [6], 10.2 µM. For the same compound, the Drug metabolism result in data set [7] is on record as “Metabolite_Detected”.
Regarding `COc1cc2cc(NC(C)=O)c(=O)oc2cc1OCCCCCOc1no[n+]([O-])c1S(=O)(=O)c1ccccc1`, the inhibition at 10 µM in data set [1] was 73.6%. Moreover, the IC50 is 4.34 µM in data set [2]; 6.27 µM in data set [3]; 5.42 µM in data set [4]; 11.4 µM in data set [5]; 13.8 µM in data set [6]. In data set [7], the Drug metabolism entry is “Metabolite_Detected”.
For the compound `COc1cc2cc(N)c(=O)oc2cc1OCCOc1no[n+]([O-])c1S(=O)(=O)c1ccccc1`, the inhibition at 10 µM in data set [1] came out at 88.5%. Moreover, the IC50 was found to be 2.46 µM in data set [2]; 2.77 µM in data set [3]; 3.06 µM in [4]; 5.91 µM in data set [5]; 9.82 µM in data set [6]. Besides, the Drug metabolism result in data set [7] is on record as “Metabolite_Detected”.
For `COc1cc2cc(N)c(=O)oc2cc1OCCCCCOc1no[n+]([O-])c1S(=O)(=O)c1ccccc1`, the inhibition at 10 µM in [1] worked out at 88.8%. Besides, the IC50 in data set [2] was 2.4 µM; in data set [3] it was 2.62 µM; in data set [4], 3.46 µM; in data set [5] it was 6.88 µM; in data set [6], 12.2 µM. In data set [7], the Drug metabolism result was “Metabolite_Detected”.
`COc1cc2ccc(=O)oc2cc1OCCCCCOc1no[n+]([O-])c1S(=O)(=O)c1ccccc1`: in data set [1], the inhibition at 10 µM was 87.1%. For the same compound, the IC50 in [2] stood at 3.17 µM; in [3] it was 3.85 µM; in data set [4], 3.42 µM; in data set [5] it was 10.6 µM; in data set [6], 8.86 µM. In data set [7], the Drug metabolism result is “Metabolite_Detected”.
In the case of `COc1cc2cc(N)c(=O)oc2cc1O`, in data set [1], the inhibition at 10 µM amounted to 7.13%. For the same compound, the IC50 in data set [2] is over 25 µM.
Consider `COc1cc2ccc(=O)oc2cc1O` [SCOPOLETIN], for which the inhibition at 10 µM in [1] was determined as 7.95%. Further, the IC50 in data set [2], in data set [3], in [4], in data set [5] and in [6] was over 25 µM each time. For the same compound, the Drug metabolism entry in data set [8] was “Metabolite_Notdetected”.
For the compound `COc1cc2cc(N)c(=O)oc2cc1OCCCCCCOc1no[n+]([O-])c1S(=O)(=O)c1ccccc1`, the inhibition at 10 µM in data set [1] was 84.4%. Also, the IC50 was 2.93 µM in [2]; 3.14 µM in data set [3]; 3.06 µM in data set [4]; 8.06 µM in data set [5]; 10.3 µM in data set [6]. The Drug metabolism entry in [7] is listed as “Metabolite_Detected”.
As for `COc1cc2ccc(=O)oc2cc1OCCCCCCOc1no[n+]([O-])c1S(=O)(=O)c1ccccc1`, the inhibition at 10 µM in data set [1] worked out at 84.8%. The IC50 in data set [2] is 3.35 µM; in data set [3], 4.48 µM; in [4], 3.79 µM; in data set [5] it was 9.43 µM; in data set [6] it was 12.4 µM. Further, the Drug metabolism entry in data set [7] was “Metabolite_Detected”.
For `O=S(=O)(c1ccccc1)c1c(OCCCO)no[n+]1[O-]`, the IC50 in data set [2] is 7.25 µM; in data set [9] it was 6.36 µM.
Take `COc1cc2cc(NC(C)=O)c(=O)oc2cc1O`: the inhibition at 10 µM in data set [1] was 5.21%.
